Consider 23 compounds from ChEMBL document CHEMBL1131043, “Nucleosides and nucleotides. 175. Structural requirements of the sugar moiety for the antitumor activities of new nucleoside antimetabolites, 1-(3-C-ethynyl-beta-D-ribo-pentofuranosyl)cytosine and -uracil1” (J Med Chem, 1998).

Experiment [1] concerns Sarcoma-180. The experiment can be described thus: Phosphorylation by uridine/cytidine kinase(UCK) from mouse sarcoma -180 ascites cells was measured. Type of experiment: functional. The method in brief:
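UCK partially purified from mouse Sarcoma-180 ascites cells (ammonium sulfate 30–50%, Sephacryl S-200, hydroxyapatite, DEAE-Sepharose). Reaction: 50 mM Tris-HCl pH 8.0, 10 mM ATP, 10 mM NaF, 5 mM MgCl2, 1 mg/mL BSA, 0.6 mM nucleoside, 37 °C, 15 min (Cyd, Urd) or 60 min (others), stopped by boiling. Tritiated nucleosides: 5'-monophosphate on PEI-cellulose TLC counted; unlabeled: substrate consumption by C18 HPLC at 270 nm. Duplicate means.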

Another experiment concerns L1210. The experiment can be described thus: Concentration required to inhibit 50% of murine leukemia L1210 cell growth was measured(in vitro) using MTT assay. Type of experiment: functional, cell-based, Mus musculus. The method in brief:
(§1)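 Cells seeded at 2 × 10³/well, cultured with or without test nucleoside for 72 h, then 4 h further with MTT. Formazan dissolved in DMSO, OD read at 540 nm. % inhibition = [1 − OD sample/OD control] × 100; IC50 taken as concentration giving 50% growth inhibition. S-180 cytotoxicity run by the same method.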
Background: Formazan colour is commonly taken as a measure of viable cells.

Experiment [2] deals with KB. As to the kind of experiment: Concentration required to inhibit 50% of human epidermoid KB cell growth was measured(in vitro) using MTT assay. Type of experiment: functional, cell-based. The method in brief:
as §1

In experiment [3] the test system is Sarcoma-180. The experiment can be described thus: Cytotoxicity against sarcoma -180 cells was measured by […]. As to conditions: Mus musculus. Type of experiment: functional, cell-based. The method in brief:
as §1

For experiment [4], the system named is KB. The experiment can be described thus: The concentration required to inhibit 50% of human epidermoid KB cell growth was measured(in vitro) using MTT assay. Type of experiment: functional, cell-based. The method in brief: as §1

The compound `Nc1ccn([C@@H]2O[C@H](CO)[C@@H](O)[C@H]2O)c(=O)n1` [CYTIDINE] yielded a Phosphorylating activity in the experiment on Sarcoma-180 [1] of 812 pmol/min/assay.

Compound `O=c1ccn([C@@H]2O[C@H](CO)[C@@H](O)[C@H]2O)c(=O)[nH]1` [URIDINE] returned a Phosphorylating activity in the experiment on Sarcoma-180 [1] of 755 pmol/min/assay.

Consider `C#CC[C@]1(O)[C@@H](CO)O[C@@H](n2ccc(=O)[nH]c2=O)[C@@H]1O`, for which the concentration for half-maximal inhibition (IC50) – broadly, the concentration that gives 50% inhibition – in the experiment with L1210 (Mus musculus, L1210) is more than 350 µM; in the experiment on KB [2] (Homo sapiens, KB) it was more than 350 µM.

For `CC[C@@]1(O)[C@@H](CO)O[C@@H](n2ccc(N)nc2=O)[C@@H]1O`, the IC50 was 269 µM in the experiment on L1210 (Mus musculus, L1210); more than 30 µM in the experiment on Sarcoma-180 [3]; 258 µM with KB [2] (Homo sapiens, KB). This compound came in with a Phosphorylating activity with Sarcoma-180 [1] of 0 pmol/min/assay.

In the case of `C#C[C@H]1[C@@H](O)[C@H](n2ccc(=O)[nH]c2=O)O[C@@H]1CO`, the 50% inhibitory concentration (IC50) in the experiment on L1210 (Mus musculus, L1210) is more than 350 µM; in the experiment on KB [2] (Homo sapiens, KB), more than 350 µM.

On to `C#C[C@]1(O)[C@H](O)[C@@H](CO)O[C@H]1n1ccc(N)nc1=O`, for which the IC50 was more than 350 µM with L1210 (Mus musculus, L1210) and more than 350 µM with KB [2] (Homo sapiens, KB).

As to `C#C[C@@H]1[C@@H](O)[C@H](n2ccc(=O)[nH]c2=O)O[C@@H]1CO`, the IC50 in the experiment on L1210 (Mus musculus, L1210) was more than 350 µM; in the experiment with KB [2] (Homo sapiens, KB), more than 350 µM.

On to `CCC#C[C@@]1(O)[C@@H](CO)O[C@@H](n2ccc(N)nc2=O)[C@@H]1O`, for which the half-maximal inhibitory concentration (IC50) in the experiment with L1210 (Mus musculus, L1210) is 129 µM; in the experiment on Sarcoma-180 [3], more than 30 µM; with KB [2] (Homo sapiens, KB), 108 µM. In the experiment on Sarcoma-180 [1], the Phosphorylating activity amounted to 0 pmol/min/assay.

`C#C[C@]1(O)[C@@H](CO)O[C@@H](n2ccc(=O)[nH]c2=O)[C@@H]1O`: the IC50 with L1210 (l1210) is more than 350 µM; with Sarcoma-180 [3], 0.013 µM; in the experiment on KB [2] (kb) it was more than 350 µM. In addition, the Phosphorylating activity in the experiment on Sarcoma-180 [1] was 141 pmol/min/assay.

In the case of `CC#C[C@@]1(O)[C@@H](CO)O[C@@H](n2ccc(N)nc2=O)[C@@H]1O`, the IC50 in the experiment on L1210 (Mus musculus, L1210) was determined as 24.5 µM; in the experiment on Sarcoma-180 [3], 13.9 µM; with KB [2] (Homo sapiens, KB) it was 14.6 µM. Besides, the Phosphorylating activity with Sarcoma-180 [1] stood at 160 pmol/min/assay.

Regarding `C#C[C@]1(O)[C@@H](CO)O[C@@H](n2ccc(N)nc2=O)[C@@H]1O`, the IC50 in the experiment on L1210 (l1210) and with KB [2] (kb) was more than 350 µM each time.

Turning to `C=C[C@@]1(O)[C@@H](CO)O[C@@H](n2ccc(N)nc2=O)[C@@H]1O`, the 50% inhibitory concentration (IC50) was 60.8 µM with L1210 (Mus musculus, L1210); more than 30 µM with Sarcoma-180 [3]; 74.3 µM in the experiment on KB [2] (Homo sapiens, KB). Moreover, the Phosphorylating activity in the experiment on Sarcoma-180 [1] is 0 pmol/min/assay.

For `C#C[C@@H]1[C@@H](O)[C@H](n2ccc(N)nc2=O)O[C@@H]1CO`, the IC50 with L1210 (Mus musculus, L1210) was more than 350 µM; in the experiment with Sarcoma-180 [3], more than 30 µM; in the experiment on KB [2] (Homo sapiens, KB), more than 350 µM. Also, in the experiment on Sarcoma-180 [1], the Phosphorylating activity came to 6.9 pmol/min/assay.

For the compound `CCC#C[C@@]1(O)[C@@H](CO)O[C@@H](n2ccc(=O)[nH]c2=O)[C@@H]1O`, the IC50 in the experiment with L1210 (Mus musculus, L1210) was found to be 338 µM; in the experiment on KB [2] (Homo sapiens, KB) it was 226 µM.

With `C#CC[C@]1(O)[C@@H](CO)O[C@@H](n2ccc(N)nc2=O)[C@@H]1O`, the IC50 with L1210 (Mus musculus, L1210) was more than 350 µM; in the experiment with KB [2] (Homo sapiens, KB), more than 350 µM.

Regarding `C#C[C@@]1(O)[C@H](O)[C@@H](CO)O[C@H]1n1ccc(N)nc1=O` [2'-ETHYNYL-D-CYTIDINE], the 50% inhibitory concentration (IC50) is more than 350 µM with L1210 (Mus musculus, L1210) and more than 350 µM with KB [2] (Homo sapiens, KB).

As for `C#CC[C@@]1(O)[C@@H](CO)O[C@@H](n2ccc(=O)[nH]c2=O)[C@@H]1O`, the half-inhibitory concentration (IC50) in the experiment with L1210 (Mus musculus, L1210) is more than 350 µM; in the experiment with KB [4], more than 350 µM.

As to `C=C[C@@]1(O)[C@@H](CO)O[C@@H](n2ccc(=O)[nH]c2=O)[C@@H]1O`, the IC50 is 148 µM in the experiment with L1210 (Mus musculus, L1210); more than 30 µM in the experiment with Sarcoma-180 [3]; 51.8 µM with KB [2] (Homo sapiens, KB). The Phosphorylating activity with Sarcoma-180 [1] was determined as 9.3 pmol/min/assay.

On to `C#CC[C@@]1(O)[C@@H](CO)O[C@@H](n2ccc(N)nc2=O)[C@@H]1O`, for which the IC50 in the experiment with L1210 (Mus musculus, L1210) is more than 350 µM; with KB [2] (Homo sapiens, KB), more than 350 µM.

Regarding `Nc1ccn([C@@H]2O[C@H](CO)[C@](O)(C3CC3)[C@H]2O)c(=O)n1`, the half-maximal inhibitory concentration (IC50) in the experiment on L1210 (Mus musculus, L1210) is more than 350 µM; with KB [2] (Homo sapiens, KB), more than 350 µM.

`CCC[C@@]1(O)[C@@H](CO)O[C@@H](n2ccc(=O)[nH]c2=O)[C@@H]1O`: the IC50 in the experiment on L1210 (Mus musculus, L1210) is more than 350 µM; in the experiment on KB [2] (Homo sapiens, KB), more than 350 µM.

With `CC#C[C@@]1(O)[C@@H](CO)O[C@@H](n2ccc(=O)[nH]c2=O)[C@@H]1O`, the IC50 in the experiment on L1210 (Mus musculus, L1210) is 354 µM; in the experiment on KB [2] (Homo sapiens, KB), 70.8 µM.

Turning to `O=c1ccn([C@@H]2O[C@H](CO)[C@](O)(C3CC3)[C@H]2O)c(=O)[nH]1`, the half-maximal inhibitory concentration (IC50) was more than 350 µM with L1210 (Mus musculus, L1210) and more than 350 µM with KB [2] (Homo sapiens, KB).
